ChEMBL document CHEMBL1165965, “Synthesis and structure-activity relationships of 1,2,3,4-tetrahydropyrido[2,3-b]pyrazines as potent and selective inhibitors of the anaplastic lymphoma kinase” (Bioorg Med Chem, 2010)

Experiments:
[1] = target: T1, Ephrin type-B receptor 3 (Homo sapiens) (UniProt P54753); experiment: Inhibition of EPHB3 at 1 uM
T1 sequence (whole entry): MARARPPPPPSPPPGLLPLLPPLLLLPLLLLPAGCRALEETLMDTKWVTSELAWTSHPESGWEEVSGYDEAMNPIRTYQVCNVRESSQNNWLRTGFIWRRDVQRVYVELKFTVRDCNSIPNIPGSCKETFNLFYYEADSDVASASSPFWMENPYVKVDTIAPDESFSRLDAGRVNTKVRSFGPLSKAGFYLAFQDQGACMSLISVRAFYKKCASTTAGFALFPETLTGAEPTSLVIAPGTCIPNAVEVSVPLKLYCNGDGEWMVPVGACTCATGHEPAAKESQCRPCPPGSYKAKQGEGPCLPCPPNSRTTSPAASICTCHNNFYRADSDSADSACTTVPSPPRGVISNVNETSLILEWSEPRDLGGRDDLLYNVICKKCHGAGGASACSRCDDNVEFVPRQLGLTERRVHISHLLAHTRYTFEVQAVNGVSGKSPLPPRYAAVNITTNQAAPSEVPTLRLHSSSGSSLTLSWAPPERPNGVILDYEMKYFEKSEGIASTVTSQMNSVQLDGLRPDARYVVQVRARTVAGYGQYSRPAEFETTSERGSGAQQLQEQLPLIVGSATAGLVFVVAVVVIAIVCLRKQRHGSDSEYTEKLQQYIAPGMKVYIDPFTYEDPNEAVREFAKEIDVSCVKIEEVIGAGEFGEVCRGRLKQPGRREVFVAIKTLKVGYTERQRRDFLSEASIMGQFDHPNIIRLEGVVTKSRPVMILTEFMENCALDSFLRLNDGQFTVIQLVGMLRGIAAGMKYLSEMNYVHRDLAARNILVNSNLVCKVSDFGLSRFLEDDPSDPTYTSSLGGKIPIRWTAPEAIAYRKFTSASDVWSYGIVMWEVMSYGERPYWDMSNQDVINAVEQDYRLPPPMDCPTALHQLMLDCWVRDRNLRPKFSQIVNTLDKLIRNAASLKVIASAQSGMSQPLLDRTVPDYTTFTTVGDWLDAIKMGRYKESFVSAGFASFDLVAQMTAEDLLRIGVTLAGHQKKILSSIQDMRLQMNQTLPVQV
In short: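 Single-concentration screen using Ambit Bioscience KINOMEscan technology across a panel of 250–400 kinases. Per-kinase inhibition from this screen was summarized as S(90), the fraction of kinases inhibited by more than 90%.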

[2] = target: T2, Serine/threonine-protein kinase BRSK1 (Homo sapiens) (UniProt Q8TDC3); experiment: Inhibition of BRSK1 at 1 uM
T2 sequence (whole entry): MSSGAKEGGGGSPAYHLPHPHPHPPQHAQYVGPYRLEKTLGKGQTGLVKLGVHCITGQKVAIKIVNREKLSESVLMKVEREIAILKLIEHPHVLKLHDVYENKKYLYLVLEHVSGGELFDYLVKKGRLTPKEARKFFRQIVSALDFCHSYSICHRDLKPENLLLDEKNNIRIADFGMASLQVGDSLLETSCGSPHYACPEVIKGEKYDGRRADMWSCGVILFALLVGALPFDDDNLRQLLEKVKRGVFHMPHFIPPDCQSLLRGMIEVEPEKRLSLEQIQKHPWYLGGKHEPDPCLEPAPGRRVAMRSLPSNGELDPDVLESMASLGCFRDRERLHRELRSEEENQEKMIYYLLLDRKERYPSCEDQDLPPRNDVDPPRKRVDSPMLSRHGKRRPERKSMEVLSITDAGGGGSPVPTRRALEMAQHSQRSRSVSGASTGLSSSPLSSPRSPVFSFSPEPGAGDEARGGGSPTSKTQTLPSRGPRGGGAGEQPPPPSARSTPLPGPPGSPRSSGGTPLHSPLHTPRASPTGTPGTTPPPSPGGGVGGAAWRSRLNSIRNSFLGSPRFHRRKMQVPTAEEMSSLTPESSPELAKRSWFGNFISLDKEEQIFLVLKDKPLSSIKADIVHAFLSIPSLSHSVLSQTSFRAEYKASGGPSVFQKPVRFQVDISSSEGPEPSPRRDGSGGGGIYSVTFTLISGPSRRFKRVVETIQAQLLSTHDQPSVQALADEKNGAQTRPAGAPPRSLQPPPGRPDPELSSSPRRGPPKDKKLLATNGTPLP
In short: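 Ambit KINOMEscan screen at a single concentration across a 250–400 kinase panel, recorded as percent inhibition. Selectivity was expressed as S(90), the fraction of kinases inhibited >90%.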

[3] = target: RAF proto-oncogene serine/threonine-protein kinase (Homo sapiens) (UniProt P04049); experiment: Inhibition of RAF1 at 1 uM
[4] = target: T3, Mitogen-activated protein kinase kinase kinase 2 (Homo sapiens) (UniProt Q9Y2U5); experiment: Inhibition of MAP3K2 at 1 uM
T3 sequence (whole entry): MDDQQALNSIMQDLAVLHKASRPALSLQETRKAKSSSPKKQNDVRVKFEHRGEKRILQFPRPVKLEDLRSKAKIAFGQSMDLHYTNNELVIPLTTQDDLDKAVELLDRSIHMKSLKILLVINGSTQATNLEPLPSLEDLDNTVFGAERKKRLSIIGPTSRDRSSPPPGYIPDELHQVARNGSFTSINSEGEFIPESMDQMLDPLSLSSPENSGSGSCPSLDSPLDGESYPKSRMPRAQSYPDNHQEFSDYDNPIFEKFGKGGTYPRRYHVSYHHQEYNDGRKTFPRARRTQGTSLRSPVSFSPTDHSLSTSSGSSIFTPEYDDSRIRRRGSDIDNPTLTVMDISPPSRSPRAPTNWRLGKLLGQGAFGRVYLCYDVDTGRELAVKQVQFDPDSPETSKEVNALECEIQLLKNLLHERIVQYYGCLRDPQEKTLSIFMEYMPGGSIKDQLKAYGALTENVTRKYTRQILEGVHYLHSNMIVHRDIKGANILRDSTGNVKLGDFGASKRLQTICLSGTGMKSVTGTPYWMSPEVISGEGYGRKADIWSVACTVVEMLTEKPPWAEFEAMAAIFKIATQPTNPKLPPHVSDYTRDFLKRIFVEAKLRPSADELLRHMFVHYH

[5] = target: T4, Testis-specific serine/threonine-protein kinase 1 (Homo sapiens) (UniProt Q9BXA7); experiment: Inhibition of TSSK1B at 1 uM
T4 sequence (whole entry): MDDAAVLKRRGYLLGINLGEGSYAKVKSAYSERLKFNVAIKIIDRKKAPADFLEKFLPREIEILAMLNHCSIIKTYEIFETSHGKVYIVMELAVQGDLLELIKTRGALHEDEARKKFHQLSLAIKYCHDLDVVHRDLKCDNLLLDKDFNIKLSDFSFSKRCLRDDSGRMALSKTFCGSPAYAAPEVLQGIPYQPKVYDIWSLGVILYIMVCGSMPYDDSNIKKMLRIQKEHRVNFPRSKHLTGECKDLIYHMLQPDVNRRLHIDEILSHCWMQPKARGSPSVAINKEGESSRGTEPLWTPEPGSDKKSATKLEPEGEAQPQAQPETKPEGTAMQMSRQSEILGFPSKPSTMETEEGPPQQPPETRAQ

RAF proto-oncogene serine/threonine-protein kinase (Homo sapiens), sequence (P04049 whole entry): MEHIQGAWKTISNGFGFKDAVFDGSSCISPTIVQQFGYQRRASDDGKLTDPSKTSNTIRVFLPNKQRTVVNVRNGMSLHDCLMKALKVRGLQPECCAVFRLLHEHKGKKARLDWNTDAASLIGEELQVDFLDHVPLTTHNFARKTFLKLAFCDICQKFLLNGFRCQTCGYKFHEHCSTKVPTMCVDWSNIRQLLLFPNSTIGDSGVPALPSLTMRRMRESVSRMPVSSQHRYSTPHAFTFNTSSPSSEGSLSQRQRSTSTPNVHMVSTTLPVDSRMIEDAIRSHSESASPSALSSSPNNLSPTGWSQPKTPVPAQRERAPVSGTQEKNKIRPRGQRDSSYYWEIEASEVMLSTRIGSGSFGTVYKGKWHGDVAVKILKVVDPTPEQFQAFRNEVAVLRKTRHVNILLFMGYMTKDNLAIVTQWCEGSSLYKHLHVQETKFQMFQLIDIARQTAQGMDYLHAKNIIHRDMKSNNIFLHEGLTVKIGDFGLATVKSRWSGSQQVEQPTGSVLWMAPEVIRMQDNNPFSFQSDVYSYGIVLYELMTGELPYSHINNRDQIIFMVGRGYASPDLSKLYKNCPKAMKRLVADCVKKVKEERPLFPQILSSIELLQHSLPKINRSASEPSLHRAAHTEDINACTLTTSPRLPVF

| inhibition [1] | inhibition [2] | inhibition [3] | inhibition [4] | inhibition [5] | Compound |
| --- | --- | --- | --- | --- | --- |
| < 50% | < 50% | < 50% |  |  | COC1CCN(C(=O)c2ccc(-c3cnc4c(c3)N(Cc3cc(Cl)ccc3C(F)(F)F)CCN4)cc2)CC1 |
| < 50% | < 50% | < 50% |  |  | O=C(c1ccc(-c2cnc3c(c2)N(Cc2cc(Cl)ccc2C(F)(F)F)CCN3)cc1)N1CCCCC1 |
| < 50% | < 50% | < 50% |  |  | O=C(c1ccc(-c2cnc3c(c2)N(Cc2cc(Cl)ccc2C(F)(F)F)CCN3)cc1)N1CCC(N2CCCC2)CC1 |

More lines, now with the values behind:

| Compound | inhibition [1] | inhibition [2] | inhibition [3] | inhibition [4] | inhibition [5] |
| --- | --- | --- | --- | --- | --- |
| CN1CCN(c2ccc(-c3cnc4c(c3)N(Cc3cc(Cl)ccc3Cl)CCN4)cn2)CC1 | < 50% | < 50% | < 50% | < 50% | < 50% |
| CN1CCN(c2ccc(-c3cnc4c(c3)N(Cc3cc(Cl)ccc3C(F)(F)F)CCN4)cn2)CC1 | < 50% | < 50% | < 50% | 74% | < 50% |
| FC(F)(F)c1ccc(Cl)cc1CN1CCNc2ncc(-c3ccnc(N4CCNCC4)c3)cc21 | < 50% | < 50% | < 50% | 93% | < 50% |
| CC(=O)N1CCN(c2cc(-c3cnc4c(c3)N(Cc3cc(Cl)ccc3C(F)(F)F)CCN4)ccn2)CC1 | < 50% | < 50% | < 50% | 81% | < 50% |
| O=C(O)c1ccc(-c2cnc3c(c2)N(Cc2cc(Cl)ccc2C(F)(F)F)CCN3)cc1 | < 50% | < 50% | < 50% |  |  |
| CN1CCN(c2ccc(-c3cnc4c(c3)N(Cc3c(F)ccc(F)c3Cl)CCN4)cn2)CC1 | < 50% | < 50% | < 50% | < 50% | < 50% |
| CN1CCN(c2ccc(-c3cnc4c(c3)N(Cc3cc(F)ccc3F)CCN4)cn2)CC1 | < 50% | < 50% | < 50% | < 50% | < 50% |
